Measured values: ChEMBL document CHEMBL1144197, “Synthesis of 5-(1-H or 1-alkyl-5-oxopyrrolidin-3-yl)-8-hydroxy-[1,6]-naphthyridine-7-carboxamide inhibitors of HIV-1 integrase” (Bioorg Med Chem Lett, 2008)

Tests used:
[1] = Protein binding in human plasma at pH 7.4; type: ADME, cell-free; details: read-out: PPB (converted)
Procedure, shortened: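 Binding to human plasma (primarily albumin) measured by HPLC with UV detection, in pH 7.4 buffer at room temperature. Each value is the average of three determinations.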

[2] = system: Human immunodeficiency virus 1; assay: Antiviral activity against HIV1 3b in human MT4 cells assessed as decrease in HIV1 p24 core antigen in presence of 10% fetal bovine serum; type: functional
Procedure, shortened: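 HIV-1 IIIb replication in MT-4 human T-lymphoid cells, cultured with 10% FBS across increasing inhibitor concentrations. Read-out is the decrease in p24 core antigen. IC95 is the concentration giving 95% inhibition of viral growth relative to control.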

[3] = target: Human immunodeficiency virus type 1 integrase (Human immunodeficiency virus 1, UniProt Q7ZJM1); assay: Inhibition of recombinant HIV1 integrase strand transfer activity using immobilized DNA substrate
Procedure, shortened: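 Recombinant HIV integrase (100 nM) preassembled on immobilized oligonucleotides, with 0.5 nM DNA, in a strand transfer read-out. Values are means of at least two experiments. The lower limit of accuracy is about 5 nM, with SD approximately twofold.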

[4] = Partition coefficient, log P at pH 7.4; type: physicochemical; details: octanol/water
Procedure, shortened: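 A methanol solution of compound is partitioned between octanol and pH 7.4 KH2PO4/NaOH aqueous buffer, and both layers are quantified by HPLC-UV. Log P = log[(octanol area × octanol dilution)/(buffer area × buffer dilution)].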

[5] = system: Human immunodeficiency virus 1; assay: Antiviral activity against HIV1 3b in human MT4 cells assessed as decrease in HIV1 p24 core antigen in presence of 50% normal human serum
[6] = Half life in rat at 2 mg/kg, iv; type: ADME, organism-based; set-up: dose 2 mg/kg, route intravenous; details: in vivo
Procedure, shortened: (§1)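 Intravenous dosing in DMSO at 2 mg/kg.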

[7] = Oral bioavailability in rat at 10 mg/kg; type: ADME, organism-based; details: in vivo
Procedure, shortened: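 Oral dosing in 1% methylcellulose at 10 mg/kg.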

[8] = Clearance in rat at 2 mg/kg, iv; type: ADME, organism-based; set-up: dose 2 mg/kg, route intravenous; details: in vivo; procedure, shortened: as §1

Sequence of Human immunodeficiency virus type 1 integrase (Q7ZJM1 whole entry): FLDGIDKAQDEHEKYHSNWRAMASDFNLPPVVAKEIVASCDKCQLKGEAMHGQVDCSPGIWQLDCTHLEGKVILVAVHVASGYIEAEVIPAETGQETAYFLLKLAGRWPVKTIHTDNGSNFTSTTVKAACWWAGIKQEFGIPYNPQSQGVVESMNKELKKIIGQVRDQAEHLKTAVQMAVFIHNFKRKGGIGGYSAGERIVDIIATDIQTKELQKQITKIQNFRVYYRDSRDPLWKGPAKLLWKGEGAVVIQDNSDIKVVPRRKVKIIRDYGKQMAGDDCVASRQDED

CCN1CC(c2nc(C(=O)NCc3ccc(F)cc3S(C)(=O)=O)c(O)c3ncccc23)CC1=O (stereo not given)
fraction unbound [1]: 0.04
IC95 [2]: 38 nM
IC50 [3]: 26 nM
logD [4]: 1.9
Antiviral potency (p24 reduction) [5]: 81 nM

CN(C)C(=O)CN1CC(c2nc(C(=O)NCc3ccc(F)cc3)c([O-])c3ncccc23)CC1=O.[Na+] (stereo not given)
half-life [6]: 204 min
bioavailability [7]: 5%
clearance [8]: 23.4 mL/min/kg

CN1CC(c2nc(C(=O)NCc3ccc(F)cc3)c([O-])c3ncccc23)CC1=O.[Na+] (stereo not given)
half-life [6]: 78 min
bioavailability [7]: 65%
clearance [8]: 2.5 mL/min/kg

CN(C)C(=O)CN1CC(c2nc(C(=O)NCc3ccc(F)cc3)c(O)c3ncccc23)CC1=O (stereo not given)
fraction unbound [1]: 0.052
IC95 [2]: 31 nM
IC50 [3]: 33 nM
logD [4]: 1.8
Antiviral potency (p24 reduction) [5]: 63 nM

CCN1CC(c2nc(C(=O)NCc3ccc(F)cc3)c(O)c3ncccc23)CC1=O (stereo not given)
fraction unbound [1]: 0.011
IC95 [2]: 16 nM
IC50 [3]: 14 nM
logD [4]: 2.7
Antiviral potency (p24 reduction) [5]: 125 nM

O=C1CC(c2nc(C(=O)NCc3ccc(F)cc3)c(O)c3ncccc23)CN1 (stereo not given)
IC95 [2]: 42 nM
IC50 [3]: 24 nM
Antiviral potency (p24 reduction) [5]: 83 nM

CC(C)N1CC(c2nc(C(=O)NCc3ccc(F)cc3)c(O)c3ncccc23)CC1=O (stereo not given)
fraction unbound [1]: 0.022
IC95 [2]: 31 nM
IC50 [3]: 40 nM
logD [4]: 2.7
Antiviral potency (p24 reduction) [5]: 125 nM

CN1CC(c2nc(C(=O)NCc3ccc(F)cc3S(C)(=O)=O)c(O)c3ncccc23)CC1=O (stereo not given)
fraction unbound [1]: 0.03
half-life [6]: 40.2 min
IC95 [2]: 31 nM
IC50 [3]: 123 nM
logD [4]: 1.6
bioavailability [7]: 4%
Antiviral potency (p24 reduction) [5]: 63 nM
clearance [8]: 17.2 mL/min/kg

CN1CC(c2nc(C(=O)NCc3ccc(F)cc3)c(O)c3ncccc23)CC1=O (stereo not given)
fraction unbound [1]: 0.012
IC95 [2]: 31 nM
IC50 [3]: 20 nM
logD [4]: 2.3
Antiviral potency (p24 reduction) [5]: 125 nM

O=C(NCc1ccc(F)cc1)c1ncc2cccnc2c1O
fraction unbound [1]: 0.008
IC95 [2]: 1250 nM
Antiviral potency (p24 reduction) [5]: 5000 nM
